Data from ChEMBL document CHEMBL3244388, “Synthesis and antihypertensive activity of 2-benzamido-1,2,3,4,6,7,12,12b-octahydroindolo[2,3-a]quinolizines” (J Med Chem, 1979).
The source made the active and inactive calls. The rule behind the calls is not given here.

Experiments:
[1] = tested on: Rattus norvegicus; assay: Antihypertensive activity in spontaneous hypertensive rat assessed as change in systolic blood pressure at 50 mg/kg, po […] measured 2 hrs post last dose on day 3 by tail-cuff method relative to vehicle-treated control; assay type: functional, Artery
How it was run: (§1)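 Spontaneously hypertensive rats, pre-trained for 2 weeks; animals with baseline below 175 mmHg excluded. Oral dosing at 0 h on days 1, 2 and 3, six rats per group. After warming (20 min, 40 °C), systolic pressure was read by tail-cuff with microphone, 3–5 readings averaged. Readings at 0 h on days 1 and 3 and 2 h post-dose on day 3 were compared with 0-h controls by paired t test; a drop over 15 mmHg counted as active.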

[2] = tested on: Rattus norvegicus; assay: Toxicity in spontaneous hypertensive rat assessed as mortality at 50 mg/kg, po administered on […] measured 2 hrs post last dose on day 3; assay type: organism-based; design: dose 50 mg/kg, route oral; conditions: in vivo
How it was run: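 Genetically spontaneously hypertensive rats, each trained for 2 weeks to set baseline; animals below 175 mmHg were excluded. Groups of six were dosed orally at 0 h on days 1, 2 and 3. Systolic pressure was read by indirect tail-cuff after 20 min conditioning at 40 °C, 3–5 readings averaged, at 0 h on days 1 and 3 and 2 h post-dose on day 3.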

[3] = tested on: Rattus norvegicus; assay: Antihypertensive activity in spontaneous hypertensive rat assessed as change in systolic blood pressure at 25 mg/kg, po administered […] measured 2 hrs post last dose on day 3 by tail-cuff method relative to vehicle-treated control; assay type: functional, Artery; how it was run: as §1
[4] = tested on: Canis familiaris; assay: Inhibition of alpha-adrenergic receptor in iv dosed dog; assay type: functional, organism-based; conditions: Canis lupus familiaris
[5] = tested on: Rattus norvegicus; assay: Antihypertensive activity in spontaneous hypertensive rat assessed as change in systolic blood pressure at 5 mg/kg, po administered […] measured 2 hrs post last dose on day 3 by tail-cuff method relative to vehicle-treated control; assay type: functional, Artery; how it was run: as §1
[6] = organism: Felis catus; assay: Inhibition of cat spleen alpha-adrenergic receptor; assay type: tissue-based
[7] = tested on: Rattus norvegicus; assay: Antihypertensive activity in spontaneous hypertensive rat assessed as change in systolic blood pressure at 10 mg/kg, po […] measured 2 hrs post last dose on day 3 by tail-cuff method […]; assay type: functional, Artery; how it was run: as §1
[8] = tested on: Rattus norvegicus; assay: Antihypertensive activity in spontaneous hypertensive rat assessed as change in systolic blood pressure at 15 mg/kg, po […] measured 2 hrs post last dose on day 3 by tail-cuff method relative to vehicle-treated control; assay type: functional, Artery; how it was run: as §1

Compound	Activity [1] [mmHg]	Activity [3] [mmHg]	further results
Cc1ccc(C(=O)N[C@@H]2CCN3CCc4c([nH]c5ccccc45)[C@@H]3C2)cc1	-18		
CN(C#N)[C@@H]1CCN2CCc3c([nH]c4ccccc34)[C@@H]2C1	-51		Activity [2]: Toxic
COc1ccc(C(=O)N[C@@H]2CCN3CCc4c([nH]c5ccccc45)[C@@H]3C2)cc1		10	
O=C(c1ccccc1)N(C1CC1)C1CCN2CCc3c([nH]c4ccccc34)[C@@H]2C1 (stereo partly drawn)	-26		
COc1cc(C(=O)N[C@@H]2CCN3CCc4c([nH]c5ccccc45)[C@@H]3C2)cc(OC)c1OC		-25	
O=C(N[C@@H]1CCN2CCc3c([nH]c4ccccc34)[C@@H]2C1)c1cccc(C(F)(F)F)c1	-3		
COc1cccc(C(=O)N[C@@H]2CCN3CCc4c([nH]c5ccccc45)[C@@H]3C2)c1	-18		
O=C(N[C@@H]1CCN2CCc3c([nH]c4ccccc34)[C@@H]2C1)c1ccccc1	1		
CCCN(C(=O)c1ccccc1)C1CCN2CCc3c([nH]c4ccccc34)[C@@H]2C1 (stereo partly drawn)	-16		
Cc1ccc(C(=O)N[C@H]2CCN3CCc4c([nH]c5ccccc45)[C@@H]3C2)cc1		-32	
CN(C(=O)c1cccc(Cl)c1)C1CCN2CCc3c([nH]c4ccccc34)[C@@H]2C1 (stereo partly drawn)	-79	-54	
CN(C(=O)c1ccccc1Cl)C1CCN2CCc3c([nH]c4ccccc34)[C@@H]2C1 (stereo partly drawn)		-13	
c1ccc(CCNC2CCN3CCc4c([nH]c5ccccc45)[C@@H]3C2)cc1 (stereo partly drawn)	-16		
c1ccc(CNC2CCN3CCc4c([nH]c5ccccc45)[C@@H]3C2)cc1 (stereo partly drawn)	-53	-8	
Cc1ccccc1C(=O)N[C@@H]1CCN2CCc3c([nH]c4ccccc34)[C@@H]2C1	13		
CC(=O)NC1CCN2CCc3c([nH]c4ccccc34)[C@@H]2C1 (stereo partly drawn)	-20		
O=C(Nc1ccccc1)N[C@H]1CCN2CCc3c([nH]c4ccccc34)[C@@H]2C1		-6	
CCCNC1CCN2CCc3c([nH]c4ccccc34)[C@@H]2C1 (stereo partly drawn)	27		
CN(C(=O)c1ccccc1)[C@@H]1CCN2CCc3c([nH]c4ccccc34)[C@@H]2C1	-103		inhibition [4]: Active; Activity [5]: -19 mmHg; inhibition [6]: Active; Activity [7]: -41 mmHg
CN(C(=O)c1ccccc1)[C@H]1CCN2CCc3c([nH]c4ccccc34)[C@@H]2C1			Activity [8]: -17 mmHg
CCNC1CCN2CCc3c([nH]c4ccccc34)[C@@H]2C1 (stereo partly drawn)	-4		
Cc1cccc(C(=O)N[C@H]2CCN3CCc4c([nH]c5ccccc45)[C@@H]3C2)c1		-53	
O=C(N[C@@H]1CCN2CCc3c([nH]c4ccccc34)[C@@H]2C1)c1ccccc1Br	-24		
O=C(Nc1ccccc1)N[C@@H]1CCN2CCc3c([nH]c4ccccc34)[C@@H]2C1	-22		
NC1CCN2CCc3c([nH]c4ccccc34)[C@@H]2C1 (stereo partly drawn)		-9.5	

Compound	Activity [1] [mmHg]	Activity [3] [mmHg]	further results
O=C(N[C@H]1CCN2CCc3c([nH]c4ccccc34)[C@@H]2C1)c1ccccc1Br	18		
CN(Cc1ccccc1)[C@@H]1CCN2CCc3c([nH]c4ccccc34)[C@@H]2C1	-54		
O=C(N[C@@H]1CCN2CCc3c([nH]c4ccccc34)[C@@H]2C1)c1ccc2c(c1)OCO2	-52		
O=C(N[C@@H]1CCN2CCc3c([nH]c4ccccc34)[C@@H]2C1)c1ccc(Cl)cc1	-3		
CN(C(=O)c1cccc(F)c1)C1CCN2CCc3c([nH]c4ccccc34)[C@@H]2C1 (stereo partly drawn)	-110	-76	
Cc1cccc(C(=O)N[C@@H]2CCN3CCc4c([nH]c5ccccc45)[C@@H]3C2)c1	-49		
CCN(C(=O)c1ccccc1)C1CCN2CCc3c([nH]c4ccccc34)[C@@H]2C1 (stereo partly drawn)	-83	-92	
O=C(N[C@@H]1CCN2CCc3c([nH]c4ccccc34)[C@@H]2C1)c1ccc(F)cc1		-24	
O=C1c2ccccc2CN1[C@@H]1CCN2CCc3c([nH]c4ccccc34)[C@@H]2C1	2		
c1ccc(NC2CCN3CCc4c([nH]c5ccccc45)[C@@H]3C2)cc1 (stereo partly drawn)		-25	
c1ccc2c3c([nH]c2c1)[C@@H]1CC(NC2CC2)CCN1CC3 (stereo partly drawn)	-25		
CCn1c2c(c3ccccc31)CCN1CCC(NC)C[C@@H]21 (stereo partly drawn)	-30		
CNC1CCN2CCc3c([nH]c4ccccc34)[C@@H]2C1 (stereo partly drawn)	-18		
O=C(N[C@@H]1CCN2CCc3c([nH]c4ccccc34)[C@@H]2C1)c1ccccc1Cl	-26		
COc1ccc(C(=O)N(C)[C@@H]2CCN3CCc4c([nH]c5ccccc45)[C@@H]3C2)cc1	-50	-72	inhibition [4]: Active; Activity [5]: -53 mmHg; inhibition [6]: Active; Activity [7]: -86 mmHg
c1ccc(N[C@H]2CCN3CCc4c([nH]c5ccccc45)[C@@H]3C2)cc1		5.75	
CN(C(=O)c1ccc(F)cc1)C1CCN2CCc3c([nH]c4ccccc34)[C@@H]2C1 (stereo partly drawn)	-20		
CCn1c2c(c3ccccc31)CCN1CCC(N(C)C(=O)c3ccccc3)C[C@@H]21 (stereo partly drawn)	-67	-63	
O=C(NC1CCN2CCc3c([nH]c4ccccc34)[C@@H]2C1)c1ccco1 (stereo partly drawn)	0		
Cl.O=C(NC1CCN(CCc2c[nH]c3ccccc23)CC1)c1ccccc1 [INDORAMIN HYDROCHLORIDE]	-79		
CN(C(=O)c1ccc(Cl)cc1)C1CCN2CCc3c([nH]c4ccccc34)[C@@H]2C1 (stereo partly drawn)	-6		
CN(C(=O)c1cccc(C(F)(F)F)c1)C1CCN2CCc3c([nH]c4ccccc34)[C@@H]2C1 (stereo partly drawn)	-48	-56	inhibition [4]: Active; inhibition [6]: Active
Cc1ccccc1C(=O)N(C)C1CCN2CCc3c([nH]c4ccccc34)[C@@H]2C1 (stereo partly drawn)	-44		
Cl.O=C(N[C@@H]1CCN2CCc3c([nH]c4ccccc34)[C@@H]2C1)c1ccc([N+](=O)[O-])cc1	15		
Nc1ccc(C(=O)N[C@@H]2CCN3CCc4c([nH]c5ccccc45)[C@@H]3C2)cc1	-31		
